Compound activity deposited in PubChem by Broad Institute.
Only some compounds are listed: those with a hit (about 5.9% of all), similar ones and a draw of the others.
Pf Dd2 inh: P. falciparum Dd2 growth inhibition. SYBR Green, 72 h; stronger effect = lower value. activity change, % at 10 µM. hit rate 2.3% among 94,000; in the data active = activity change below about -80%; inconclusive = no clear call, values can overlap the other calls
GASC1 inh: inhibitors of human demethylase GASC-1 KDM4C. Q9H3R0. GST-KDM4C 2-372, H3K9me3 peptide, LANCE TR-FRET. inhibition, % at 12.5 µM. hit rate 0.15% among 96,000;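 active = mean replicate inhibition above about 25%, with at least 55% of replicates also reaching it, limit read from the data, passing the limit was not always enough; inconclusive = only one of those two conditions met; inactive = neither condition met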
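Material: N-terminal GST-fused human GASC-1 (KDM4C) fragment, residues 2-372. Input: 10 nM enzyme. Incubation: enzyme reaction 30 min, then detection 60 min, both room temperature. Doses: one test concentration per compound. Read-out basis: inhibition from TR-FRET ratio decrease. Detection: LANCE TR-FRET, excitation 340 nm, emissions 618 and 671 nm.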
T cruzi growth-1: blocks T. cruzi growth in NIH3T3 culture; T. cruzi beta-gal in NIH3T3, GalScreen luminescence, 90 h; inhibition, % at 8.34 µM; hit rate 5.9% among 77,000;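 active = mean inhibition above about 93%, with at least 55% of replicates each passing it, limit read from the data, passing the limit was not always enough; inconclusive = only one of those two conditions holds; inactive = neither condition holds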
IDH1 R132H inh: blocks human IDH1 R132H reductase activity. diaphorase/resazurin fluorescence, 60 min. inhibition, % at 10 µM. hit rate 0.18% among 70,000. AID 624101; in the data active = inhibition above about 34%; inconclusive = no clear call, values can overlap the other calls; inactive = below about 11%;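 also: 0% = DMSO and 100% = no enzyme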
Target sequence (O75874 whole entry R132H): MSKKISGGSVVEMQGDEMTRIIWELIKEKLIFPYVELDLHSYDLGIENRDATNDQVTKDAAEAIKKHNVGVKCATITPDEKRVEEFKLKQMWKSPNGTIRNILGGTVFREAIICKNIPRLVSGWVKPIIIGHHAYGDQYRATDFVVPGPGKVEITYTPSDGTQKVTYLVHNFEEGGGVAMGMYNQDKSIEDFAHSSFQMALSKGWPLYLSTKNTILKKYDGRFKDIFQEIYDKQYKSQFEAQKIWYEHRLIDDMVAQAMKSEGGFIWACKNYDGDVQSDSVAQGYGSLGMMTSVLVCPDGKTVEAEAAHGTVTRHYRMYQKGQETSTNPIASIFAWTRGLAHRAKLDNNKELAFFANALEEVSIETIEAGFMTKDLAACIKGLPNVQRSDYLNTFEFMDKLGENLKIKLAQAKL
T cruzi growth-2: inhibitors of T. cruzi proliferation; shares compounds with T cruzi growth-1; T. cruzi beta-gal in NIH3T3, GalScreen luminescence, 90 h; inhibition, % at 8.35 µM; hit rate 72% among 5,600;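 active = mean replicate inhibition above about 95% and at least 55% of replicates individually reaching it, limit read from the data; inconclusive = only one of the two criteria is met; inactive = neither criterion is met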
T cruzi growth-3: inhibitors of T. cruzi proliferation; shares compounds with T cruzi growth-1; T. cruzi beta-gal in NIH3T3, GalScreen luminescence, 90 h; inhibition, % at 2.09 µM; hit rate 21% among 5,600; AID 651740;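 active = mean inhibition above about 95%, with at least 55% of replicates also reaching it, limit read from the data; inconclusive = meets just one of the two conditions; inactive = meets neither condition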;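 also: plate controls were neutral control median for no effect and positive control median for full effect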
NIH3T3 tox: kills mouse NIH/3T3 fibroblasts; AID 651742; hit rate 14% among 5,600; shares compounds with T cruzi growth-1; cytotoxicity (signal decrease), % at 8.35 µM; NIH/3T3 viability, CellTiter-Glo ATP luminescence, 90 h;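 active = mean signal decrease across replicates above about 35% based on untreated-well scatter, with enough replicates individually passing, limit read from the data; inconclusive = no rule stated though some were filed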;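 also: 0% = median of neutral control wells and 100% = median of positive control wells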
3T3 cytotox 2: cytotoxicity in mouse NIH/3T3 fibroblasts; NIH/3T3 viability, CellTiter-Glo ATP luminescence, 90 h; AID 651744; hit rate 56% among 5,600; inhibition, % at 24.9 µM; shares compounds with T cruzi growth-1;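 active = mean loss of cell viability signal at or above a set limit, and enough replicates individually reaching it; inconclusive = meets only the mean limit or only the replicate share; inactive = meets neither condition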;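 also: 0% = median of neutral control wells and 100% = median of positive control wells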
Numbers without * were called inactive; u = inconclusive; x = no result given; ! = a repeat was not active.

SMILES	Pf Dd2 inh	GASC1 inh	T cruzi growth-1	IDH1 R132H inh	T cruzi growth-2	T cruzi growth-3	NIH3T3 tox	3T3 cytotox 2
C/C=C/c1ccc2c(c1)O[C@H](CN(C)Cc1cccnc1)[C@@H](C)CN([C@H](C)CO)S2(=O)=O	-22	0	106*	u	103*	100*	48*	71*
C[C@H]1CN([C@@H](C)CO)C(=O)c2cccc(NC(=O)NC3CCCCC3)c2O[C@H]1CN(C)Cc1ccc(C(=O)Nc2ccccc2N)cc1	-74	1	u	x	101*	u	-16	u
CC(C)C#Cc1cnc2c(c1)C(=O)N([C@@H](C)CO)C[C@H](C)[C@@H](CN(C)C(=O)Nc1ccc(F)cc1)O2	-44	-1	-13	0	x	x	x	x
C[C@@H]1CCCCO[C@@H](CN(C)Cc2ccccc2)[C@H](C)CN([C@@H](C)CO)C(=O)c2cc(NC(=O)NC3CCCCC3)ccc2O1	-46	-2	-112	x	x	x	x	x
C[C@H]1CCCCO[C@@H](CN(C)Cc2ccncc2)[C@@H](C)CN([C@@H](C)CO)C(=O)c2cc(NC(=O)Nc3ccc(C(F)(F)F)cc3)ccc2O1	-63	0	101*	11	97*	114*	-6	70*
O=S(=O)(c1cccs1)N1CCCCN2[C@H](CO)[C@H](c3ccc(C4=CCCCC4)cc3)[C@@H]2C1	-1	x	118*	x	101*	94	23	51*
C/C=C/c1ccc([C@@H]2[C@@H](CO)N(C(C)=O)[C@@H]2CNC(=O)CC2CC2)cc1	-11	-1	u	x	73	13	11	24
COc1cccc(OC)c1C(=O)Nc1ccc(C(=O)NCC2CCCO2)cc1 (stereo not drawn)	x	x	x	0	x	x	x	x
CCC(=O)N(C)C[C@@H]1Oc2cc(C#CC3CCCCC3)ccc2S(=O)(=O)N([C@@H](C)CO)C[C@H]1C	-65	-1	114*	x	98*	54	18	80*
CCS(=O)(=O)N(C)[C@H]1c2cc(C#N)ccc2OC(C)(C)[C@@H]1O	x	x	x	0	x	x	x	x
COc1ccccc1S(=O)(=O)N(C)C[C@@H]1OCc2ccccc2-c2c(n(C)c3ccccc23)C(=O)N([C@@H](C)CO)C[C@H]1C	-62	-3	20	x	x	x	x	x
O=C(O)Cc1ccc(NC(=O)CN2C(=O)c3ccccc3C2=O)cc1	x	x	x	0	x	x	x	x
COc1cccc(C#Cc2ccc3c(c2)O[C@@H](CN(C)C(C)=O)[C@H](C)CN([C@H](C)CO)S3(=O)=O)c1	-58	-1	74	-8	x	x	x	x
CC(C)CC#Cc1ccc2c(c1)O[C@H](CN(C)C(=O)C1CC1)[C@H](C)CN([C@H](C)CO)S2(=O)=O	-38	1	81	x	x	x	x	x
COc1ccc(S(=O)(=O)N(C)C[C@H]2Oc3cc(C#CC4CC4)ccc3S(=O)(=O)N([C@@H](C)CO)C[C@H]2C)cc1	-60	-1	110*	x	109*	u	-8	57*
COc1cccc(-c2ccc([C@@H]3[C@@H](CO)N4CCCCN(CC5CCOCC5)C[C@@H]34)cc2)c1	-10	x	98*	x	99*	39	18	54*
C[C@@H]1CN([C@@H](C)CO)S(=O)(=O)c2ccc(-c3ccncc3)cc2O[C@H]1CN(C)C(=O)C1CCC1	-14	2	108*	8	103*	78	5	46*
N#Cc1ccc(-c2ccc([C@H]3[C@H]4CN(S(=O)(=O)c5ccccc5)CCCCN4[C@H]3CO)cc2)cc1	-7	-2	114*	x	107*	76	22	24
O=S(=O)(c1cccs1)N1CCCCN2[C@H](C1)[C@@H](c1ccc(Br)cc1)[C@@H]2CO	14	0	103*	x	104*	15	u	11
OC[C@@H]1[C@H](c2ccc(Br)cc2)[C@H]2CN(Cc3ccccn3)CCCCN12	-7	1	97*	x	99*	58	-1	0
COc1ccccc1S(=O)(=O)N(C)C[C@H]1OCc2ccccc2-c2c(n(C)c3ccccc23)C(=O)N([C@@H](C)CO)C[C@H]1C	-68	0	51	-2	x	x	x	x
CC(C)CC#Cc1ccc2c(c1)O[C@H](CN(C)C(=O)Nc1ccccc1)[C@@H](C)CN([C@H](C)CO)S2(=O)=O	-47	1	117*!	0	107*	32	-14	u
O=C(c1cc2ccccc2oc1=O)N(Cc1ccccc1)c1ccccn1	x	x	x	-2	x	x	x	x
C[C@H](CO)N1C[C@H](C)[C@H](CN(C)C(=O)Nc2ccc3c(c2)OCO3)OCCCC[C@H](C)Oc2ccc(NC(=O)Nc3ccccc3)cc2C1=O	9	-1	114*	x	112*	55	-15	-20
Cc1ccc(S(=O)(=O)N(C)C[C@@H]2OCCCC[C@H](C)Oc3ccc(NS(=O)(=O)c4ccc(Cl)cc4)cc3C(=O)N([C@@H](C)CO)C[C@@H]2C)cc1	-41	-1	118*	3	104*	115*	-5	-18
SMILES	Pf Dd2 inh	GASC1 inh	T cruzi growth-1	IDH1 R132H inh	T cruzi growth-2	T cruzi growth-3	NIH3T3 tox	3T3 cytotox 2
C[C@@H]1CN([C@@H](C)CO)S(=O)(=O)c2ccc(-c3ccncc3)cc2O[C@H]1CN(C)C(=O)Nc1ccc(C(F)(F)F)cc1	17	0	83	0	x	x	x	x
CCCC#Cc1ccc2c(c1)O[C@@H](CN(C)S(=O)(=O)c1cccc(F)c1)[C@H](C)CN([C@@H](C)CO)S2(=O)=O	-32	0	124*	-1	106*	108*	33	67*
COC(=O)c1ccccc1NC(=O)c1cccc(NC(=O)CSc2ccccc2)c1C	x	x	x	0	x	x	x	x
COc1ccccc1CC(=O)Nc1ccc(-c2nnc(-c3ccccc3)o2)cc1	x	x	x	0	x	x	x	x
CN(C)C(=O)c1ccc(-c2ccc([C@H]3[C@@H](CO)N4CCCCN(CCC(F)(F)F)C[C@H]34)cc2)cc1	-24	0	101*	x	100*	89	-9	-5
CCCN1[C@@H]2c3ccc(C4=CCCC4)c(=O)n3C[C@@H]2[C@@H](CO)[C@@H]1C(=O)NCc1cccc(OC)c1	-8	-1	101*	x	73	-36	20	u
